According to ChEMBL document CHEMBL1123555, “1,2-Bis(sulfonyl)hydrazines. 3. Effects of structural modification on antineoplastic activity” (1987):

Columns and labels:
[1] = organism: Mus musculus; assay: Antitumor activity against B16 melanoma cells in mice. Activity is expressed as optimal effective dose.; assay type: functional
Outline: (§1)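 Transplanted tumor in mice, given i.p. once daily for 6 consecutive days starting 24 h after implantation. Doses span 10-150 mg/kg per day as fine suspensions homogenized in a few drops of 20% aqueous Tween 80 and made up with isotonic saline. Groups of five; vehicle-injected tumor-bearing controls. %T/C = mean survival time treated/control × 100. Value is the daily dose giving maximum %T/C.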

[2] = tested on: L1210; assay: Antitumor activity against L1210 leukemia cells in mice, activity is expressed as optimal effective dose.; assay type: functional, Mus musculus; outline: as §1
[3] = organism: Mus musculus; assay: Antitumor activity against L1210 leukemia cells in mice (activity expressed as average survival time of treated/control animals x 100); assay type: functional
Outline: (§2)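 Compound given ip as a fine suspension (homogenized in drops of 20% aqueous Tween 80, made to volume with isotonic saline) at 10-150 mg/kg per day, once daily for 6 consecutive days starting 24 h after implantation. Vehicle-injected tumor-bearing controls were included. Read-out was survival time; body-weight change over therapy was the toxicity indicator.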

[4] = Antitumor activity against mouse B16 melanoma cells, calculated as average change in body weight from onset to termination of therapy; assay type: functional
Outline: (§3)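 Tumor-bearing mice in groups of five, dosed i.p. daily for 6 days from 24 h post-implantation with suspensions in Tween 80/isotonic saline at 10-150 mg/kg per day; vehicle controls run alongside. Mice weighed during the experiment. Average percent body-weight change from onset to termination of therapy was taken as the toxicity index, reported at the optimal-survival dose.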

[5] = organism: Mus musculus; assay: Antitumor activity against L1210 leukemia cells in mice calculated as average change in body weight from onset to termination of therapy; assay type: functional; outline: as §3
[6] = Antitumor activity against B16 melanoma cells in mice, activity is expressed as average survival time of treated/control animals x 100.; assay type: functional, Mus musculus; outline: as §2
[7] = organism: Mus musculus; assay: Antitumor activity against B16 melanoma cells in mice, activity is expressed as optimal effective dose; assay type: functional; outline: as §1

## CCS(=O)(=O)NN(C)S(=O)(=O)c1ccc(C)cc1
[1]
  Dose: 50 mg/kg
[2]
  Dose: 30 mg/kg
[3]
  T/C: 162%
[4]
  Weight change: -1.1%
[5]
  Weight change: -2.6%

## COc1ccc(S(=O)(=O)NN(C)S(=O)(=O)c2ccc(C)cc2)cc1
[1]
  Dose: 100 mg/kg
[2]
  Dose: 100 mg/kg
[6]
  T/C: 200%
[4]
  Weight change: 9.1%
[5]
  Weight change: 7.8%

## Cc1ccc(S(=O)(=O)NN(C)S(=O)(=O)c2ccc(Cl)cc2)cc1
[1]
  Dose: 50 mg/kg
[2]
  Dose: 100 mg/kg
[4]
  Weight change: -0.4%
[5]
  Weight change: 5.5%

## Cc1ccc(S(=O)(=O)N(C)NS(=O)(=O)c2ccccc2)cc1
[1]
  Dose: 150 mg/kg
[2]
  Dose: 50 mg/kg
[4]
  Weight change: 8.5%
[5]
  Weight change: 2%

## CN(NS(=O)(=O)c1ccc(Cl)cc1)S(=O)(=O)c1ccc(Cl)cc1
[1]
  Dose: 50 mg/kg
[2]
  Dose: 150 mg/kg
[6]
  T/C: 163%
[4]
  Weight change: 4.8%
[5]
  Weight change: 1.3%

## COc1ccc(S(=O)(=O)N(C)NS(=O)(=O)c2ccc(C)cc2)cc1
[1]
  Dose: 100 mg/kg
[2]
  Dose: 150 mg/kg
[4]
  Weight change: -14%
[5]
  Weight change: 9.8%

## Cc1ccc(S(=O)(=O)N(C)NS(C)(=O)=O)cc1
[1]
  Dose: 10 mg/kg
[2]
  Dose: 30 mg/kg
[4]
  Weight change: -1.9%
[5]
  Weight change: -7.9%

## Cc1ccc(S(=O)(=O)N(C)NS(=O)(=O)c2ccc(Cl)cc2)cc1
[1]
  Dose: 50 mg/kg
[2]
  Dose: 50 mg/kg
[4]
  Weight change: 2.9%
[5]
  Weight change: 3.7%

## COc1ccc(S(=O)(=O)NN(C)S(=O)(=O)c2ccccc2)cc1
[1]
  Dose: 50 mg/kg
[2]
  Dose: 50 mg/kg
[4]
  Weight change: -5.9%
[5]
  Weight change: 4.5%

## Cc1ccc(S(=O)(=O)NN(C)S(=O)(=O)c2ccccc2)cc1
[1]
  Dose: 50 mg/kg
[2]
  Dose: 50 mg/kg
[4]
  Weight change: 0.8%
[5]
  Weight change: 10.7%

## CN(NS(=O)(=O)c1ccc(Br)cc1)S(=O)(=O)Cc1ccccc1
[7]
  Dose: 50 mg/kg
[4]
  Weight change: 4.7%

## COc1ccc(S(=O)(=O)NN(C)S(=O)(=O)c2ccc(OC)cc2)cc1
[1]
  Dose: 100 mg/kg
[2]
  Dose: 50 mg/kg
[6]
  T/C: 191%
[4]
  Weight change: -2.4%

## Cc1ccc(S(=O)(=O)NN(C)S(=O)(=O)c2ccc(I)cc2)cc1
[1]
  Dose: 50 mg/kg
[4]
  Weight change: 1.4%

## CN(NS(=O)(=O)c1ccccc1)S(=O)(=O)Cc1ccccc1
[1]
  Dose: 50 mg/kg
[2]
  Dose: 50 mg/kg
[4]
  Weight change: -1.5%
[5]
  Weight change: -3.1%

## COc1ccc(S(=O)(=O)N(C)NS(=O)(=O)c2ccccc2)cc1
[1]
  Dose: 100 mg/kg
[2]
  Dose: 100 mg/kg
[3]
  T/C: 142%
[4]
  Weight change: 4.7%
[5]
  Weight change: -3.9%

## CN(NS(=O)(=O)Cc1ccccc1)S(=O)(=O)Cc1ccccc1
[1]
  Dose: 150 mg/kg
[4]
  Weight change: -17.1%

## COc1ccc(S(=O)(=O)N(C)NS(=O)(=O)Cc2ccccc2)cc1
[1]
  Dose: 50 mg/kg
[2]
  Dose: 50 mg/kg
[6]
  T/C: 160%
[3]
  T/C: 153%
[4]
  Weight change: 2.1%
[5]
  Weight change: 1.5%

## CN(NS(=O)(=O)c1ccc(Br)cc1)S(=O)(=O)c1ccccc1
[1]
  Dose: 50 mg/kg
[4]
  Weight change: -1.6%

## CN(NS(=O)(=O)c1ccccc1)S(=O)(=O)c1ccc(Cl)cc1
[1]
  Dose: 50 mg/kg
[2]
  Dose: 50 mg/kg
[3]
  T/C: 115%
[4]
  Weight change: 2.3%
[5]
  Weight change: 6.8%

## Cc1ccc(S(=O)(=O)NN(C)S(=O)(=O)c2ccc(C)cc2)cc1
[1]
  Dose: 150 mg/kg
[2]
  Dose: 50 mg/kg
[4]
  Weight change: -2.7%
[5]
  Weight change: 3.7%

## CN(NS(=O)(=O)Cc1ccccc1)S(=O)(=O)c1ccccc1
[1]
  Dose: 100 mg/kg
[6]
  T/C: 186%
[4]
  Weight change: 2.2%

## CC(=O)Nc1ccc(S(=O)(=O)N(C)NS(=O)(=O)c2ccc(Br)cc2)cc1
[7]
  Dose: 150 mg/kg
[4]
  Weight change: -5.7%

## Cc1ccc(S(=O)(=O)NN(C)S(C)(=O)=O)cc1
[1]
  Dose: 60 mg/kg
[2]
  Dose: 40 mg/kg
[6]
  T/C: 256%
[3]
  T/C: 186%
[4]
  Weight change: -8.6%
[5]
  Weight change: -12.3%

## CN(NS(=O)(=O)c1ccc(Cl)cc1)S(=O)(=O)Cc1ccccc1
[1]
  Dose: 50 mg/kg
[2]
  Dose: 50 mg/kg
[4]
  Weight change: 1.4%
[5]
  Weight change: 10.2%

## CN(NS(=O)(=O)/C=C/c1ccccc1)S(=O)(=O)c1ccc(Cl)cc1
[1]
  Dose: 50 mg/kg
[4]
  Weight change: 1.1%

## CCS(=O)(=O)NN(C)S(=O)(=O)c1ccc(Cl)cc1
[1]
  Dose: 10 mg/kg
[4]
  Weight change: -0.1%

## CCS(=O)(=O)NN(C)S(=O)(=O)c1ccc(Br)cc1
[7]
  Dose: 30 mg/kg
[6]
  T/C: 190%
[4]
  Weight change: 4.5%

## CN(NS(=O)(=O)/C=C/c1ccccc1)S(=O)(=O)c1ccc(Br)cc1
[7]
  Dose: 100 mg/kg
[4]
  Weight change: 0.7%

## CN(NS(=O)(=O)/C=C/c1ccccc1)S(=O)(=O)/C=C/c1ccccc1
[7]
  Dose: 50 mg/kg
[4]
  Weight change: 2%

## Cc1ccc(S(=O)(=O)N(C)NS(=O)(=O)c2ccc([N+](=O)[O-])cc2)cc1
[1]
  Dose: 100 mg/kg
[4]
  Weight change: 1.4%

## COc1ccc(S(=O)(=O)N(C)NS(C)(=O)=O)cc1
[1]
  Dose: 20 mg/kg
[2]
  Dose: 20 mg/kg
[4]
  Weight change: -7.5%
[5]
  Weight change: -6.4%

## CN(NS(=O)(=O)c1ccc(Cl)cc1)S(=O)(=O)c1ccccc1
[1]
  Dose: 100 mg/kg
[2]
  Dose: 50 mg/kg
[4]
  Weight change: -2.9%
[5]
  Weight change: 14.6%

## CN(NS(=O)(=O)c1ccccc1)S(=O)(=O)c1ccc2ccccc2c1
[1]
  Dose: 50 mg/kg
[2]
  Dose: 100 mg/kg
[4]
  Weight change: 5.1%
[5]
  Weight change: 1.8%

## CN(NS(=O)(=O)c1ccc2ccccc2c1)S(=O)(=O)Cc1ccccc1
[1]
  Dose: 50 mg/kg
[2]
  Dose: 50 mg/kg
[6]
  T/C: 179%
[5]
  Weight change: 10.3%

## CN(NS(=O)(=O)c1ccc2ccccc2c1)S(=O)(=O)c1ccccc1
[1]
  Dose: 50 mg/kg
[4]
  Weight change: 2.5%

## CCS(=O)(=O)NN(C)S(=O)(=O)c1ccc(OC)cc1
[2]
  Dose: 50 mg/kg
[3]
  T/C: 149%
[5]
  Weight change: -8.7%

## CN(NS(=O)(=O)c1ccc2ccccc2c1)S(=O)(=O)c1ccc(Cl)cc1
[1]
  Dose: 50 mg/kg
[2]
  Dose: 100 mg/kg
[4]
  Weight change: -4%
[5]
  Weight change: 9%

## Cc1ccc(S(=O)(=O)NN(C)S(=O)(=O)c2ccc3ccccc3c2)cc1
[2]
  Dose: 75 mg/kg
[3]
  T/C: 120%
[5]
  Weight change: 8.6%

## Cc1ccc(S(=O)(=O)NN(C)S(=O)(=O)Cc2ccccc2)cc1
[1]
  Dose: 50 mg/kg
[2]
  Dose: 100 mg/kg
[3]
  T/C: 126%
[4]
  Weight change: 1%
[5]
  Weight change: 0.3%

## COc1ccc(S(=O)(=O)NN(C)S(=O)(=O)Cc2ccccc2)cc1
[1]
  Dose: 150 mg/kg
[4]
  Weight change: 0.2%

## CN(NS(=O)(=O)c1ccc(Cl)cc1)S(C)(=O)=O
[1]
  Dose: 60 mg/kg
[2]
  Dose: 60 mg/kg
[6]
  T/C: 219%
[3]
  T/C: 214%
[4]
  Weight change: -8.7%
[5]
  Weight change: -9.4%

## Cc1ccc(S(=O)(=O)N(C)NS(=O)(=O)c2ccc3ccccc3c2)cc1
[2]
  Dose: 75 mg/kg
[5]
  Weight change: 9.3%

## CN(NS(C)(=O)=O)S(=O)(=O)c1ccc(Br)cc1
[7]
  Dose: 20 mg/kg
[6]
  T/C: 225%
[4]
  Weight change: 4.2%

## CN(NS(=O)(=O)c1ccccc1)S(=O)(=O)c1ccccc1
[1]
  Dose: 100 mg/kg
[2]
  Dose: 50 mg/kg
[6]
  T/C: 175%
[4]
  Weight change: -2.3%
[5]
  Weight change: -4.8%

## COc1ccc(S(=O)(=O)NN(C)S(=O)(=O)c2ccc(Cl)cc2)cc1
[1]
  Dose: 50 mg/kg
[2]
  Dose: 150 mg/kg
[6]
  T/C: 189%
[3]
  T/C: 130%
[4]
  Weight change: 1%
[5]
  Weight change: -4.3%

## CN(NS(=O)(=O)c1ccc(Cl)cc1)S(=O)(=O)c1ccc(Br)cc1
[7]
  Dose: 200 mg/kg
[4]
  Weight change: 2%

## CCS(=O)(=O)NN(C)S(=O)(=O)c1ccc(I)cc1
[1]
  Dose: 30 mg/kg
[6]
  T/C: 177%
[4]
  Weight change: 5.2%

## CN(NS(C)(=O)=O)S(=O)(=O)c1ccc2ccccc2c1
[1]
  Dose: 20 mg/kg
[6]
  T/C: 193%
[4]
  Weight change: 1.4%

## CN(NS(C)(=O)=O)S(=O)(=O)Cc1ccccc1
[1]
  Dose: 30 mg/kg
[2]
  Dose: 20 mg/kg
[3]
  T/C: 165%
[4]
  Weight change: 1.9%
[5]
  Weight change: 6.7%

## CN(NS(C)(=O)=O)S(=O)(=O)c1ccc(Cl)cc1
[1]
  Dose: 20 mg/kg
[2]
  Dose: 20 mg/kg
[4]
  Weight change: -1.4%
[5]
  Weight change: 5.3%

## COc1ccc(S(=O)(=O)N(C)NS(=O)(=O)c2ccc3ccccc3c2)cc1
[1]
  Dose: 100 mg/kg
[4]
  Weight change: -0.1%

## CN(NS(C)(=O)=O)S(=O)(=O)c1ccc(I)cc1
[1]
  Dose: 40 mg/kg
[4]
  Weight change: 4%
